Results as given in ChEMBL document CHEMBL4261539, “18α-Glycyrrhetinic acid monoglucuronide as an anti-inflammatory agent through suppression of the NF-κB and MAPK signaling pathway” (Medchemcomm, 2017).
Activity calls are given as the source filed them. The rule behind the calls is not given here.

Assays:
RAW264.7 [1] = experiment: Anti-inflammatory activity in mouse RAW264.7 cells assessed as inhibition of LPS-induced IL-6 production at 10 to 40 uM preincubated for 2 hrs followed by LPS addition measured after 20 hrs by ELISA; assay type: functional, cell-based
How it was run: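 RAW264.7 cells are pretreated 2 h with compound at 40 or 10 μM, then held with or without LPS (1 μg mL–1) for 20 h. Supernatant IL-6 is quantified by ELISA. Results are means ± SD (n = 3) of at least three independent experiments.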

[2] = Cytotoxicity against mouse RAW264.7 cells assessed as cell viability at 40 uM after 24 hrs by MTT assay relative to control; assay type: cell-based; conditions: read-out: Activity
RAW264.7 [3] = experiment: Anti-inflammatory activity in mouse RAW264.7 cells assessed as inhibition of LPS-induced NO production at 40 uM preincubated for 2 hrs followed by LPS addition measured after 20 hrs by Griess assay relative to control; assay type: functional
How it was run: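 Macrophages (RAW264.7) are pretreated 2 h with compound at 40 μM, then held with or without LPS (1 μg mL–1) for 20 h. Released NO is measured with Griess reagent. Results are means ± SD (n = 3) from at least three independent experiments.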

Mus musculus [4] = experiment: Anti-inflammatory activity in C57BL6 mouse model of CCl4-induced hepatic fibrosis assessed as reduction in inflammatory cell infiltration in hepatic tissue at 0.1 mg/kg, ig administered 2 times per week for 4 weeks by H and E staining based assay; assay type: functional, organism-based
How it was run: (§1)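 Male SPF C57BL6 mice (20 ± 2 g), acclimatized for at least one week under controlled temperature, humidity and light cycle. Hepatic fibrosis was induced with CCl4, with control and model groups run alongside. Liver tissue was H&E-stained and examined by light microscopy for inflammatory cell infiltration, hepatocyte degeneration and fibrosis.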

Mus musculus [5] = experiment: Anti-inflammatory activity in C57BL6 mouse model of CCl4-induced hepatic fibrosis assessed as reduction in blue collagen fibers in hepatic tissue at 0.1 mg/kg, ig administered 2 times per week for 4 weeks by masson staining based assay; assay type: functional, organism-based
How it was run: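 Male SPF C57BL6 mice (20 ± 2 g), housed at 22 ± 2 °C and 50% humidity with a 12 h light/dark cycle, acclimatized for at least one week. CCl4-induced hepatic fibrosis model, groups compared with untreated control and CCl4 model groups. Liver sections were Masson-stained, and blue collagen fibers were scored by light microscopy.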

Mus musculus [6] = experiment: Anti-inflammatory activity in C57BL6 mouse model of CCl4-induced hepatic fibrosis assessed as reduction in hepatic fibrosis at 0.1 mg/kg, ig administered 2 times per week for 4 weeks by H and E staining based assay; assay type: functional, organism-based; how it was run: as §1
[7] = biological target: Transcription factor p65 (Mus musculus) (UniProt Q04207); experiment: Inhibition of LPS-induced NF-kB p65 nuclear tanslocation in mouse RAW264.7 cells at 20 to 30 uM preincubated for 1 hr followed by LPS addition measured after 3 hrs by DAPI staining based immunofluorescence assay; assay type: cell-based
Chain of Transcription factor p65 (Mus musculus) (Q04207 whole entry): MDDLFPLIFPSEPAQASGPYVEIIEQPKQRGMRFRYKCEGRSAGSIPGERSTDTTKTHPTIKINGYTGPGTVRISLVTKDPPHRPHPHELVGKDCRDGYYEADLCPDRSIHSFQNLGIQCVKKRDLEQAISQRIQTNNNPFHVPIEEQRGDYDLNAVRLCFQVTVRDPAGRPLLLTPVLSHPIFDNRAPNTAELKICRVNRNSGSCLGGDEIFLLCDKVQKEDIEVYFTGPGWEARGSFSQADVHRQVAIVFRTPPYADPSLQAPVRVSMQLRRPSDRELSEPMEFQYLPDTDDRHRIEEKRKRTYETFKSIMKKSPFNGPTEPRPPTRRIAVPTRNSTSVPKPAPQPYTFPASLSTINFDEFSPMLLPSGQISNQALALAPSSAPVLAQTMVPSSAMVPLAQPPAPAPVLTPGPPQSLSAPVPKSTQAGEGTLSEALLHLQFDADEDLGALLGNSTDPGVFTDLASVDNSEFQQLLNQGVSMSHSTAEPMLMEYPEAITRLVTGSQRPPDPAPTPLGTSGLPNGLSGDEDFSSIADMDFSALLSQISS
How it was run: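 For p65 nuclear translocation, RAW264.7 cells are pretreated 1 h with test article, then stimulated with LPS (1 μg mL–1) for 3 h before immunofluorescence imaging.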

RAW264.7 [8] = experiment: Anti-inflammatory activity in mouse RAW264.7 cells assessed as inhibition of LPS-induced iNOS protein expression measured after 20 hrs by Western blot analysis; assay type: functional, cell-based
How it was run: (§2)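 RAW264.7 cells are treated with graded concentrations of test article, then held with or without LPS (1 μg mL–1) for 20 h. iNOS and COX-2 protein are measured. The NF-κB inhibitor Bay 11-7082 (20 μM) serves as reference. Results are means ± SD (n = 3) of at least three independent experiments.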

Mus musculus [9] = experiment: Anti-inflammatory activity in C57BL6 mouse model of CCl4-induced hepatic fibrosis assessed as reduction in blue collagen fibers in hepatic tissue at 100 to 200 mg/kg, ig administered 2 times per week for 4 weeks by masson staining based assay; assay type: functional, organism-based
How it was run: (§3)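 Male SPF C57BL6 mice (20 ± 2 g) are acclimatized at least one week at 22 ± 2 °C, 50% humidity, 12 h light/dark, with free food and water. CCl4 induces hepatic fibrosis. Groups are control, model, colchicine 0.1 mg kg–1, and test article at 100 or 200 mg kg–1. Liver sections are scored by light microscopy after H&E and Masson staining.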

Mus musculus [10] = experiment: Anti-inflammatory activity in C57BL6 mouse model of CCl4-induced hepatic fibrosis assessed as reduction in inflammatory cell infiltration in hepatic tissue at 100 to 200 mg/kg, ig administered 2 times per week for 4 weeks by H and E staining based assay; assay type: functional, organism-based; how it was run: as §3
Mus musculus [11] = experiment: Anti-inflammatory activity in C57BL6 mouse model of CCl4-induced hepatic fibrosis assessed as reduction in hepatic fibrosis at 100 to 200 mg/kg, ig administered 2 times per week for 4 weeks by H and E staining based assay; assay type: functional, organism-based; how it was run: as §3
RAW264.7 [12] = experiment: Inhibition of LPS-induced ERK phosphorylation in mouse RAW264.7 cells after 30 mins by Western blot analysis; assay type: cell-based
How it was run: (§4)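 RAW264.7 cells are exposed to 10–30 μM test article plus LPS (1 μg mL–1) for 30 min. Total and phosphorylated proteins are probed by western blot: NF-κB p65 and IκB, with Bay 11-7082 (20 μM) as reference, and JNK, ERK1/2 and p38 MAPK. Results are means ± SD (n = 3) from at least three independent experiments.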

[13] = Inhibition of LPS-induced IkBalpha phosphorylation in mouse RAW264.7 cells at 10 to 30 uM after 30 mins by Western blot analysis
RAW264.7 [14] = experiment: Anti-inflammatory activity in mouse RAW264.7 cells assessed as inhibition of LPS-induced COX2 protein expression measured after 20 hrs by Western blot analysis; assay type: functional, cell-based; how it was run: as §2
[15] = biological target: Transcription factor p65 (Mus musculus) (UniProt Q04207); experiment: Inhibition of LPS-induced NF-kB p65 phosphorylation in mouse RAW264.7 cells at 10 to 30 uM after 30 mins by Western blot analysis; assay type: cell-based; how it was run: as §4

Row | SMILES | inhibition (RAW264.7 [1]) | viability at 24 h, 40 µM [2] | inhibition (RAW264.7 [3]) | other results
1 | CC1(C)[C@@H](O[C@H]2O[C@H](C(=O)O)[C@@H](O)[C@H](O)[C@H]2O[C@@H]2O[C@H](C(=O)O)[C@@H](O)[C@H](O)[C@H]2O)CC[C@]2(C)[C@H]3C(=O)C=C4[C@@H]5C[C@@](C)(C(=O)O)CC[C@]5(C)CC[C@@]4(C)[C@]3(C)CC[C@@H]12 [GLYCYRRHIZIN] | Active | > 96% | Active | 
2 | CC1(C)[C@@H](O[C@H]2O[C@H](C(=O)O)[C@@H](O)[C@H](O)[C@H]2O)CC[C@]2(C)[C@H]3C(=O)C=C4[C@@H]5C[C@@](C)(C(=O)O)CC[C@]5(C)CC[C@@]4(C)[C@]3(C)CC[C@@H]12 | Active | > 96% | Active | 
3 | CC1(C)[C@@H](O)CC[C@]2(C)[C@H]3C(=O)C=C4[C@@H]5C[C@@](C)(C(=O)O)CC[C@]5(C)CC[C@@]4(C)[C@]3(C)CC[C@@H]12 [ENOXOLONE] | Active | > 96% | Active | 
4 | COc1cc2c(c(OC)c1OC)-c1ccc(OC)c(=O)cc1[C@@H](NC(C)=O)CC2 |  |  |  | Activity (Mus musculus [4]): Active; Activity (Mus musculus [5]): Active; Activity (Mus musculus [6]): Active
5 | CC1(C)[C@@H](O)CC[C@]2(C)[C@H]3C(=O)C=C4[C@H]5C[C@@](C)(C(=O)O)CC[C@]5(C)CC[C@@]4(C)[C@]3(C)CC[C@@H]12 [18alpha-GLYCYRRHETINIC ACID] | Active | > 96% | Active | 
6 | CC1(C)[C@@H](O[C@H]2O[C@H](C(=O)O)[C@@H](O)[C@H](O)[C@H]2O)CC[C@]2(C)[C@H]3C(=O)C=C4[C@H]5C[C@@](C)(C(=O)O)CC[C@]5(C)CC[C@@]4(C)[C@]3(C)CC[C@@H]12 | Active | > 96% |  | inhibition [7]: Active; inhibition (RAW264.7 [8]): Dose-dependent effect; Activity (Mus musculus [9]): Active; Activity (Mus musculus [10]): Active; Activity (Mus musculus [11]): Active; inhibition (RAW264.7 [12]): Dose-dependent effect; inhibition [13]: Active; inhibition (RAW264.7 [14]): Dose-dependent effect; inhibition [15]: Active; inhibition at 40 µM (RAW264.7 [3]): > 70%
7 | CC1(C)[C@@H](O[C@H]2O[C@H](C(=O)O)[C@@H](O)[C@H](O)[C@H]2O[C@@H]2O[C@H](C(=O)O)[C@@H](O)[C@H](O)[C@H]2O)CC[C@]2(C)[C@H]3C(=O)C=C4[C@H]5C[C@@](C)(C(=O)O)CC[C@]5(C)CC[C@@]4(C)[C@]3(C)CC[C@@H]12 | Active | > 96% | Active | 
